Results on 46 compounds are retold here after ChEMBL document CHEMBL1147759, “Substituted indanylacetic acids as PPAR-alpha-gamma activators” (Bioorg Med Chem Lett, 2006).

The EC50 is the concentration that produces a half-maximal response.

Test [1] addresses T1, Peroxisome proliferator-activated receptor alpha (Homo sapiens, UniProt Q07869).
T1 sequence (Q07869 whole entry): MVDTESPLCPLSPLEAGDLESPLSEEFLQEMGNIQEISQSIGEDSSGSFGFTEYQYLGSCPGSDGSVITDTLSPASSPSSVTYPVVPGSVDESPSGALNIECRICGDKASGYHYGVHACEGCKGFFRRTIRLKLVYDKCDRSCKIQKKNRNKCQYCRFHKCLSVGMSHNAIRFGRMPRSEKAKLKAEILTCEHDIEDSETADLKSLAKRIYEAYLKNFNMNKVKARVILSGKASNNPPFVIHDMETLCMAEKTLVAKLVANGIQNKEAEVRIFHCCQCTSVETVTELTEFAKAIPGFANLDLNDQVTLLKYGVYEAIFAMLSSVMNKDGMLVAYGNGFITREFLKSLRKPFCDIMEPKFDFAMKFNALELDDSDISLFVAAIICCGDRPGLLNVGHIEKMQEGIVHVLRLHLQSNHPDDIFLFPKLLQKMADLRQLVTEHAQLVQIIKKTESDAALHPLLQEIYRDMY
The experiment in a line: Activity against PPAR alpha in human by FRET assay. In a few lines:
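Human PPAR-α ligand-binding domain (GST-tagged), incubated with compound, europium-labelled anti-GST antibody, biotinylated CREB-binding protein co-activator and streptavidin-APC. Time-resolved FRET read with excitation at 340 nm and emission at 615 and 640 nm. EC50 taken as the mean of at least three experiments.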

The target of test [2] is T2, Peroxisome proliferator-activated receptor gamma (Homo sapiens, UniProt P37231).
T2 sequence (P37231 whole entry): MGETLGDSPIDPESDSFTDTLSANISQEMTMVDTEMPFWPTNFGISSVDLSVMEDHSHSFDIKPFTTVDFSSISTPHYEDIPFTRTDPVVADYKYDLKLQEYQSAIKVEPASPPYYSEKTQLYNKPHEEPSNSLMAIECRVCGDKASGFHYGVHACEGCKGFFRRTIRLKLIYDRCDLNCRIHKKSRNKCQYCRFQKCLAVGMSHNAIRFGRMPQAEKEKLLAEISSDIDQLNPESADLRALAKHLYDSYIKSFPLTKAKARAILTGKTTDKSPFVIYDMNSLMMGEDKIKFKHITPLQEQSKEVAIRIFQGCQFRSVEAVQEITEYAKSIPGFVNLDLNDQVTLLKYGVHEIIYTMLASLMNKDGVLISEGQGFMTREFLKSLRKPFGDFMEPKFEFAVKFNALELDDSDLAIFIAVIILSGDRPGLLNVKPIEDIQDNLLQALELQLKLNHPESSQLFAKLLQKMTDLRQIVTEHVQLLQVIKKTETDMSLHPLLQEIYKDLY
Description: Activity against PPAR gamma in human by FRET assay.

Each structure is given as a SMILES string.

Consider `CCC(C(=O)O)C1CCc2cc(OCCc3nc(-c4ccc5c(c4)OCO5)oc3C)ccc21` (configuration not stated), for which the EC50 amounted to 354 nM in test [1] and 14 nM in test [2].

For `CCC(C(=O)O)C1CCc2cc(OCCc3nc(-c4ccc(OC)c(OC)c4)oc3C)ccc21` (configuration not stated), the EC50 in test [1] was 1130 nM; in test [2] it was 84 nM.

For `CCC(C(=O)O)C1CCc2cc(OCCc3nc(-c4ccc(C)c(F)c4)oc3C)ccc21` (configuration not stated), the EC50 in test [1] stood at 46 nM; in test [2], 43 nM.

For the compound `CCC(C(=O)O)C1CCc2cc(OCCc3nc(Cc4ccc(F)cc4)oc3C)ccc21` (configuration not stated), the EC50 in test [1] worked out at 204 nM; in test [2], 523 nM.

`CCC(C(=O)O)C1CCc2cc(OCCc3nc(-c4ccc(Cl)cc4Cl)oc3C)ccc21` (configuration not stated): the EC50 in test [1] turned out to be 5480 nM; in test [2], 738 nM.

For `CCC(C(=O)O)C1CCc2cc(OCCc3nc(-c4ccc(C)cc4)oc3C)ccc21` (configuration not stated), the concentration for a half-maximal effect (EC50) in test [1] came to 65 nM; in test [2], 45 nM.

On to `CCC(C(=O)O)C1CCc2cc(OCCc3nc(-c4ccccc4F)oc3C)ccc21` (configuration not stated), for which the concentration for a half-maximal effect (EC50) in test [1] was 559 nM; in test [2], 49 nM.

In the case of `CCC(C(=O)O)C1CCc2cc(OCCc3nc(COc4ccccc4)oc3C)ccc21` (configuration not stated), the EC50 in test [1] came to 61 nM; in test [2], 45 nM.

`CCC(C(=O)O)C1CCc2cc(OCCc3nc(-c4cccc(C(F)(F)F)c4)oc3C)ccc21` (configuration not stated): the EC50 came out at 171 nM in test [1] and 21 nM in test [2].

For the compound `CCC(C(=O)O)C1CCc2cc(OCCc3nc(-c4ccc(C(C)(C)C)cc4)oc3C)ccc21` (configuration not stated), the EC50 in test [1] was found to be 240 nM; in test [2] it was 19 nM.

As for `CCC(C(=O)O)C1CCc2cc(OCCc3nc(-c4ccc(F)c(C)c4)oc3C)ccc21` (configuration not stated), the EC50 in test [1] was found to be 75 nM; in test [2], 77 nM.

`CC[C@@H](C(=O)O)[C@H]1CCc2cc(OCCc3nc(-c4ccc(C)cc4)oc3C)ccc21`: the EC50 in test [1] and in test [2] was above 10000 nM each time.

For the compound `CCc1ccc(-c2nc(CCOc3ccc4c(c3)CCC4C(CC)C(=O)O)c(C)o2)cc1` (configuration not stated), the EC50 in test [1] stood at 109 nM; in test [2] it was 40 nM.

On to `CCC(C(=O)O)C1CCc2cc(OCCc3nc(-c4cccc(OC)c4)oc3C)ccc21` (configuration not stated), for which the results for the EC50 in test [1] and in test [2] were 254 nM and 1 nM, respectively.

As for `CCC(C(=O)O)C1CCc2cc(OCCc3nc(-c4ccco4)oc3C)ccc21` (configuration not stated), the EC50 is 745 nM in test [1] and 396 nM in test [2].

`CCC(C(=O)O)C1CCc2cc(OCCc3nc(-c4cccc(C)c4)oc3C)ccc21` (configuration not stated): the EC50 was determined as 271 nM in test [1] and 34 nM in test [2].

Turning to `CCC(C(=O)O)C1CCc2cc(OCCc3nc(C4CCCCC4)oc3C)ccc21` (configuration not stated), the figures for the EC50 in test [1] and in test [2] were 111 nM and 136 nM, respectively.

As for `CCC(C(=O)O)C1CCc2cc(OCCc3nc(C4CCCC4)oc3C)ccc21` (configuration not stated), the EC50 is 202 nM in test [1] and 212 nM in test [2].

As for `CCC(C(=O)O)C1CCc2cc(OCCc3nc(-c4ccc(OC)cc4)oc3C)ccc21` (configuration not stated), the EC50 in test [1] was determined as 199 nM; in test [2] it was 42 nM.

For the compound `CCC(C(=O)O)C1CCc2cc(OCCc3nc(-c4ccc5c(c4)OCC5)oc3C)ccc21` (configuration not stated), the EC50 in test [1] was determined as 65 nM; in test [2], 6 nM.

Regarding `CC[C@H](C(=O)O)[C@@H]1CCc2cc(OCCc3nc(-c4ccccc4)oc3C)ccc21`, the figures for the EC50 in test [1] and in test [2] were 62 nM and 6 nM, respectively.

On to `CCC(C(=O)O)C1CCc2cc(OCCc3nc(-c4cc(C)on4)oc3C)ccc21` (configuration not stated), for which the EC50 in test [1] was 827 nM; in test [2] it was 762 nM.

As to `CC[C@@H](C(=O)O)[C@@H]1CCc2cc(OCCc3nc(-c4ccc(C)cc4)oc3C)ccc21`, the 50% effective concentration (EC50) in test [1] is 1520 nM; in test [2], above 10000 nM.

`CC[C@H](C(=O)O)[C@H]1CCc2cc(OCCc3nc(-c4ccccc4)oc3C)ccc21`: the EC50 is 26 nM in test [1] and 19 nM in test [2].

Turning to `CC[C@H](C(=O)O)[C@@H]1CCc2cc(OCCc3nc(-c4ccc(F)cc4)oc3C)ccc21`, the EC50 in test [1] is 94 nM; in test [2] it was 46 nM.

Turning to `CC[C@H](C(=O)O)[C@H]1CCc2cc(OCCc3nc(-c4ccc(C)cc4)oc3C)ccc21`, the EC50 in test [1] came out at 48 nM; in test [2] it was 83 nM.

For the compound `CCC(C(=O)O)C1CCc2cc(OCCc3nc(-c4cc5ccccc5s4)oc3C)ccc21` (configuration not stated), the figures for the EC50 in test [1] and in test [2] were 287 nM and 37 nM, respectively.

Regarding `CC[C@@H](C(=O)O)[C@H]1CCc2cc(OCCc3nc(-c4ccc(Cl)c(Cl)c4)oc3C)ccc21`, the EC50 in test [1] came to 63 nM; in test [2] it was 225 nM.

For `CCCCc1ccc(-c2nc(CCOc3ccc4c(c3)CCC4C(CC)C(=O)O)c(C)o2)cc1` (configuration not stated), the EC50 in test [1] was determined as 82 nM; in test [2] it was 16 nM.

As for `CCC(C(=O)O)C1CCc2cc(OCCc3nc(-c4ccc(C)c(C)c4)oc3C)ccc21` (configuration not stated), the EC50 in test [1] came out at 38 nM; in test [2], 32 nM.

In the case of `CCC(C(=O)O)C1CCc2cc(OCCc3nc(-c4ccc5ccccc5c4)oc3C)ccc21` (configuration not stated), the values for the EC50 in test [1] and in test [2] were 104 nM and 16 nM, respectively.

As for `CCC(C(=O)O)C1CCc2cc(OCCc3nc(-c4c(F)cccc4F)oc3C)ccc21` (configuration not stated), the EC50 in test [1] stood at 523 nM; in test [2] it was 368 nM.

As for `CCC(C(=O)O)C1CCc2cc(OCCc3nc(COc4ccc(Cl)cc4)oc3C)ccc21` (configuration not stated), the EC50 in test [1] came out at 53 nM; in test [2], 104 nM.

For `CC[C@@H](C(=O)O)[C@H]1CCc2cc(OCCc3nc(-c4ccc(F)cc4)oc3C)ccc21`, the values for the EC50 in test [1] and in test [2] were 868 nM and above 10000 nM, respectively.

On to `CC[C@H](C(=O)O)[C@@H]1CCc2cc(OCCc3nc(-c4ccc(Cl)c(Cl)c4)oc3C)ccc21`, for which the EC50 in test [1] worked out at 57 nM; in test [2], 46 nM.

Take `CC[C@@H](C(=O)O)[C@H]1CCc2cc(OCCc3nc(-c4ccccc4)oc3C)ccc21`: the EC50 is above 10000 nM in test [1] and 605 nM in test [2].

Turning to `CCC(C(=O)O)C1CCc2cc(OCCc3nc(-c4cc(C(F)(F)F)cc(C(F)(F)F)c4)oc3C)ccc21` (configuration not stated), the EC50 in test [1] turned out to be 1170 nM; in test [2], 247 nM.

As to `CC[C@@H](C(=O)O)[C@@H]1CCc2cc(OCCc3nc(-c4ccccc4)oc3C)ccc21`, the values for the EC50 in test [1] and in test [2] were 350 nM and 95 nM, respectively.

For `CCC(C(=O)O)C1CCc2cc(OCCc3nc(-c4cccc5ccccc45)oc3C)ccc21` (configuration not stated), the results for the EC50 in test [1] and in test [2] were 451 nM and 113 nM, respectively.

On to `CCC(C(=O)O)C1CCc2cc(OCCc3nc(-c4ccc(C(C)C)cc4)oc3C)ccc21` (configuration not stated), for which the EC50 in test [1] was 119 nM; in test [2], 22 nM.

Regarding `CCC(C(=O)O)C1CCc2cc(OCCc3nc(-c4ccc(-c5ccccc5)cc4)oc3C)ccc21` (configuration not stated), the EC50 was found to be 3280 nM in test [1] and 43 nM in test [2].

For the compound `CCC(C(=O)O)C1CCc2cc(OCCc3nc(-c4ccc(Cl)cc4)oc3C)ccc21` (configuration not stated), the EC50 amounted to 92 nM in test [1] and 206 nM in test [2].

Turning to `CCC(C(=O)O)C1CCc2cc(OCCc3nc(-c4cccc(F)c4)oc3C)ccc21` (configuration not stated), the EC50 in test [1] was determined as 336 nM; in test [2], 61 nM.

Turning to `Cc1oc(-c2ccccc2)nc1CCOc1ccc2c(c1)CCC2C(C)C(=O)O` (configuration not stated), the EC50 in test [1] was 1000 nM; in test [2], 104 nM.

For `CCC(C(=O)O)C1CCc2cc(OCCc3nc(-c4ccccc4C)oc3C)ccc21` (configuration not stated), the EC50 was 637 nM in test [1] and 153 nM in test [2].

Take `CCC(C(=O)O)C1CCc2cc(OCCc3nc(-c4ccc(C(F)(F)F)cc4)oc3C)ccc21` (configuration not stated): the EC50 in test [1] was 58 nM; in test [2] it was 205 nM.
